Test results taken from PMC12343878 (Communications Biology, 2025).
Square brackets hold non-standard residues; d marks the D form. Peptide text beside a SMILES is read from it. * marks the point of attachment. X1 = CCCCCCCCCCCCCCCC(=O)OC[C@H](COP(=O)(O)OCCNC(=O)CCCc1ccc(N2C(=O)CC(*)C2=O)cc1)OC(=O)CCCCCCCCCCCCCCC; pS = N[C@@H](COP(=O)(O)O)C(=O)O

Columns and labels:
AP2 [1] = target: T1, AP2 (UniProt P18484+P62743+P63010+P84092); test: Equilibrium tensiometry binding analysis
AP2 [2] = target: T1, AP2; test: SNR low-resolution slab model of membrane-bound AP2 on Langmuir monolayers; format: binding; conditions: AP2 10 nM
Procedure, shortened: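 Langmuir-trough monolayers held at 25 ± 1 mN/m were measured on the FIGARO reflectometer, then AP2 was injected beneath them to a final bulk concentration of 10 nM. Settings were two incidence angles (0.6°, 3.7°), 7% wavelength resolution and Qz 0.007–0.25 Å−1, with 100% D2O and 8.1% D2O contrasts. The bound protein was fitted as a slab of constant SLD. Fit errors were ±1σ, checked against triplicate measurements.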

AP2 [3] = target: T1, AP2; test: High-resolution SNR rigid-body modeling of membrane-bound AP2; format: binding
Procedure, shortened: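 Measured on the FIGARO time-of-flight reflectometer at 0.6° and 3.7°, 7% dλ/λ, Qz 0.007–0.25 Å−1, in 100% and 8.1% D2O contrasts. Trough monolayers at 25 ± 1 mN/m were measured before and after AP2 injection into the subphase (final 10 nM). SLD profiles were calculated from energy-minimised open, open+ and closed AP2 models (PDB […], 6qh6, 2vgl) to fit orientation and position. Fractional coverage is given as mean ± SD, n = 256.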

AP2 [4] = target: T1, AP2; test: Fluid-phase tapping-mode AFM of transferred monolayers; conditions: CD4-presenting monolayers
Procedure, shortened: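 Monolayers were transferred from a Langmuir trough onto glass coverslips by Langmuir–Schaeffer and imaged by fluid-phase tapping-mode AFM. Scans were 5 μm at 256×256 pixels and 1 Hz. A droplet of HKM buffer containing recombinant AP2 was spread and imaged before evaporation. Thickness profiles (n = 10) were Gaussian-fitted to give mean ± SD.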

[5] = SNR of Langmuir lipid monolayers before AP2; format: physicochemical; conditions: Π0 = 25 ± 0.5 mN/m
[6] = Surface pressure - area isotherms of PM model membranes; format: physicochemical; conditions: T = 21 ± 0.5 °C
[7] = target: CD4 lipo-peptide (di-leucine peptide derived from the phosphorylated cytoplasmic tail of CD4, lipid-conjugated); test: specular neutron reflectometry
[8] = target: TGN38 lipo-peptide (Yxxφ-containing peptide derived from the cytoplasmic tail of TGN38, lipid-conjugated); test: specular neutron reflectometry
[9] = target: CD4 lipo-peptide (di-leucine peptide derived from the phosphorylated cytoplasmic tail of CD4, lipid-conjugated); test: Langmuir trough surface-pressure tensiometry
[10] = target: TGN38 lipo-peptide (Yxxφ-containing peptide derived from the cytoplasmic tail of TGN38, lipid-conjugated); test: Langmuir trough surface-pressure tensiometry

Chain of AP2 (recombinant adaptor protein complex 2, hetero-tetramer) (P18484 whole entry): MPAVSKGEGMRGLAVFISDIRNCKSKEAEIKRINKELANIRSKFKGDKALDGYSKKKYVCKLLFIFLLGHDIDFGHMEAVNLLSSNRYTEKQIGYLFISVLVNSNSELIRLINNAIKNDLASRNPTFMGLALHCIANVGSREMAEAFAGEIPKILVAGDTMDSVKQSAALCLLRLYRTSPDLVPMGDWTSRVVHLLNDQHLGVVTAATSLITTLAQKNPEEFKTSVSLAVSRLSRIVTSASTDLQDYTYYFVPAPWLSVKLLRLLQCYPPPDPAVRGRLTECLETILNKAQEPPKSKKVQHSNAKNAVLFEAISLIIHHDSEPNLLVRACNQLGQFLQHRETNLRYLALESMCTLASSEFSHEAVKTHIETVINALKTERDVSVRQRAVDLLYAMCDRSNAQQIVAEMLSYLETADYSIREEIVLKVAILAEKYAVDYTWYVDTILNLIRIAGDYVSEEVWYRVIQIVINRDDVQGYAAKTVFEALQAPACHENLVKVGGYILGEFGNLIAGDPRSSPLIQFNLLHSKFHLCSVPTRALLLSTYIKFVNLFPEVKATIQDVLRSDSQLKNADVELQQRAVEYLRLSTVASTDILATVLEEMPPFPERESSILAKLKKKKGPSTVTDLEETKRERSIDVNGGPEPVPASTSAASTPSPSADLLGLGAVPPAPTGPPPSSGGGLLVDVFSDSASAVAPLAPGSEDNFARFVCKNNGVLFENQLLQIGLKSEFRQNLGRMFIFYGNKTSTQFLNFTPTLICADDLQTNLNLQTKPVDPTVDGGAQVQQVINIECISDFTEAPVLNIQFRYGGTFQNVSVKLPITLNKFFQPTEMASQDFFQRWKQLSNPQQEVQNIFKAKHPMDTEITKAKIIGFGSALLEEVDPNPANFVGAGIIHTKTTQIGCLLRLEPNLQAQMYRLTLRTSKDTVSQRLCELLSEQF
Chain of AP2 (recombinant adaptor protein complex 2, hetero-tetramer) (P63010 whole entry): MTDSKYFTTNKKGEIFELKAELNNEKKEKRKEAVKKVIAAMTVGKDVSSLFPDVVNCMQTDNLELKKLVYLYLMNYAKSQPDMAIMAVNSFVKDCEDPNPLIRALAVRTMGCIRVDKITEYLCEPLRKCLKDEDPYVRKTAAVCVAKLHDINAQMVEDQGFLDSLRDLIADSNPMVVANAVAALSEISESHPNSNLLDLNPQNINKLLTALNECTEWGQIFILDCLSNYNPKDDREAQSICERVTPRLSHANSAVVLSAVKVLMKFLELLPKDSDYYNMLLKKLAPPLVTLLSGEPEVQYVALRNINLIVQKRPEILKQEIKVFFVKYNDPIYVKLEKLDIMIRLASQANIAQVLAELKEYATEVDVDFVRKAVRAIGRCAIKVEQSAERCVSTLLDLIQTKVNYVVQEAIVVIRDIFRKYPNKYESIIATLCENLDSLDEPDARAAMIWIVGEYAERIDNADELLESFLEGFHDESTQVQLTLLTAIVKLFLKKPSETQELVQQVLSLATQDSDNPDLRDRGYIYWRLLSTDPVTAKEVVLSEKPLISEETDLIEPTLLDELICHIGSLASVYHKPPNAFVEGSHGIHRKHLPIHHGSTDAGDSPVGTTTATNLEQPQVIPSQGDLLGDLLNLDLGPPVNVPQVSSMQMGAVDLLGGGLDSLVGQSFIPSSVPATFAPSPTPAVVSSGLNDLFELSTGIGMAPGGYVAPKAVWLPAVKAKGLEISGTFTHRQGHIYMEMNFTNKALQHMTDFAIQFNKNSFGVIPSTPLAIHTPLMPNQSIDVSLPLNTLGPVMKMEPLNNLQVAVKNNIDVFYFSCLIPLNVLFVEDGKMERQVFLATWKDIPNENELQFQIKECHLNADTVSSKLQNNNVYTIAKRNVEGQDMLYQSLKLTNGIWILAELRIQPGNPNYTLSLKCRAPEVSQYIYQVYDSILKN
Chain of AP2 (recombinant adaptor protein complex 2, hetero-tetramer) (P84092 whole entry): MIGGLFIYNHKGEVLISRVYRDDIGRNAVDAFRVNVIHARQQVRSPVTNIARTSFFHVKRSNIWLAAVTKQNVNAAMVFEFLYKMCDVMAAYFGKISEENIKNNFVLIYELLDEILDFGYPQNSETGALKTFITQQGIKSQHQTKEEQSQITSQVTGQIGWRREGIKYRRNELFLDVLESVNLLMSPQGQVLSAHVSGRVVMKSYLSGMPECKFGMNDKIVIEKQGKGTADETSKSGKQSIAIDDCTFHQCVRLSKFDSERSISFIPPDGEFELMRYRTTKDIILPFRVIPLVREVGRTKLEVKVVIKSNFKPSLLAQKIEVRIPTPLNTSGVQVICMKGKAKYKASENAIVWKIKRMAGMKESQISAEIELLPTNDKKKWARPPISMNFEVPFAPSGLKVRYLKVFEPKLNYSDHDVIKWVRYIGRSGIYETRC
Chain of AP2 (recombinant adaptor protein complex 2, hetero-tetramer) (P62743 whole entry): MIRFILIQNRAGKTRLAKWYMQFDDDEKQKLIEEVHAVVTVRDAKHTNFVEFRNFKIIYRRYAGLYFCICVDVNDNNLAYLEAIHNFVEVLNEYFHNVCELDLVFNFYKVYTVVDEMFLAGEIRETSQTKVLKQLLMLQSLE
T1 sequence (P63010 1-591): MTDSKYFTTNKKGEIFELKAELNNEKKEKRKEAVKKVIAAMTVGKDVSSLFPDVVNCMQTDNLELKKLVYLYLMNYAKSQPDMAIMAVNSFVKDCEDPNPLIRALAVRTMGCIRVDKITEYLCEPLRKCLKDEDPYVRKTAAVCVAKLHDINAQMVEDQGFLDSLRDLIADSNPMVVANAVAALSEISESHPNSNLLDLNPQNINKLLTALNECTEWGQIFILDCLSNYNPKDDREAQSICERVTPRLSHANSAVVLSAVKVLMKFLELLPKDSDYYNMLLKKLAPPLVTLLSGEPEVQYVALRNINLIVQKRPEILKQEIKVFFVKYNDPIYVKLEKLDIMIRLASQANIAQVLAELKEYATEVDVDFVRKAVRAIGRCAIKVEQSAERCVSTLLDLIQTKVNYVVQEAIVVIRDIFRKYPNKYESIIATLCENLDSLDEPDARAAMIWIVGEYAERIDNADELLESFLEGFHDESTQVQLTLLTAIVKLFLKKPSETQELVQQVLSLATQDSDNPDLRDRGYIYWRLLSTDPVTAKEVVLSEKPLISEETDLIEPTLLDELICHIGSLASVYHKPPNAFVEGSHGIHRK
T1 sequence (P84092 whole entry): as the sequence (P84092 whole entry) above
T1 sequence (P18484 1-621): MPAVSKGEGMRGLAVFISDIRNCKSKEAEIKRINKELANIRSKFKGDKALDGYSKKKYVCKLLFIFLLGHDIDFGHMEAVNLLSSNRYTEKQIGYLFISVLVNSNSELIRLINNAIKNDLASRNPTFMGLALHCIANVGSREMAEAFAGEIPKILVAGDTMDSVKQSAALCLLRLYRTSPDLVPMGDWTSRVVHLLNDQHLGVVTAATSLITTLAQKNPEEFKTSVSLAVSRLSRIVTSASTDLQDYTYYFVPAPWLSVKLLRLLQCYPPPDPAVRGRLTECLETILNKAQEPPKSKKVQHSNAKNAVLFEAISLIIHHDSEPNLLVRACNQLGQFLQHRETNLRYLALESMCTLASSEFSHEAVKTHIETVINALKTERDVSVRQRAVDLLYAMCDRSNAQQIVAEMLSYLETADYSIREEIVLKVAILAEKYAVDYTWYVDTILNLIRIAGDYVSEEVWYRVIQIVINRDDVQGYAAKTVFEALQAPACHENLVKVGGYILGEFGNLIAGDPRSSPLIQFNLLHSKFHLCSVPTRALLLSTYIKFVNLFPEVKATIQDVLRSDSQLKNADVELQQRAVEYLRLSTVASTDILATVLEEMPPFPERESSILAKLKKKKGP
T1 sequence (P62743 whole entry): as the sequence (P62743 whole entry) above

Molecule | change in lateral pressure ΔΠ∞ on addition of cargo (AP2 [1]; AP2, Π0 = 25 mN/m, vs PtdIns(4,5)P2-only) | AP2 concentration above which biphasic binding behavior is observed (AP2 [1]; cargo-presenting monolayer vs PtdIns(4,5)P2-only) [nM] | total thickness of membrane-bound AP2 (AP2 [2]) [Å] | surface coverage of AP2 (AP2 [3]; open AP2 conformation) [%] | distance of AP2 center-of-mass to membrane head group (AP2 [3]; open AP2 conformation (2xa7)) [Å] | increment of bright spots' thickness after AP2 (AP2 [4]) | location of cargo peptides in monolayer [5] | effect on liquid expanded (LE) phase [6] | surface coverage of AP2 on the monolayer (with PtdIns(4,5)P2) [7] [%] | surface coverage of AP2 on the monolayer (with PtdIns(4,5)P2) [8] [%] | Kd [9] [nM] | apparent koff (combined cargo and PtdIns(4,5)P2 binding, monolayer) [9] [s⁻¹] | overall Kd (monolayer with cargo and PtdIns(4,5)P2, 35 mN/m) [9] [nM] | residence time (1/koff) on the monolayer with PtdIns(4,5)P2 [9] [s] | Kd from kinetics (monolayer with cargo and PtdIns(4,5)P2) [10] [nM] | overall Kd (monolayer with cargo and PtdIns(4,5)P2) [10] [nM] | overall Kd (monolayer with cargo and PtdIns(4,5)P2, 35 mN/m) [10] [nM] | residence time (1/koff) on the monolayer with PtdIns(4,5)P2 [10] [s]
CCCCCCCCCCCCCCCC(=O)OC[C@H](COP(=O)(O)OCCNC(=O)CCCc1ccc(N2C(=O)CC(SC[C@H](N)C(=O)N[C@@H](Cc3c[nH]cn3)C(=O)N[C@@H](CCCNC(=N)N)C(=O)N[C@@H](CCCNC(=N)N)C(=O)N[C@@H](CCCNC(=N)N)C(=O)N[C@@H](CCC(N)=O)C(=O)N[C@@H](C)C(=O)N[C@@H](CCC(=O)O)C(=O)N[C@@H](CCCNC(=N)N)C(=O)N[C@@H](CCSC)C(=O)N[C@@H](COP(=O)(O)O)C(=O)N[C@@H](CCC(N)=O)C(=O)N[C@H](C(=O)N[C@@H](CCCCN)C(=O)N[C@@H](CCCNC(=N)N)C(=O)N[C@@H](CC(C)C)C(=O)N[C@@H](CC(C)C)C(=O)N[C@@H](CO)C(=O)N[C@@H](CCC(=O)O)C(=O)N[C@@H](CCCCN)C(=O)O)[C@@H](C)CC)C2=O)cc1)OC(=O)CCCCCCCCCCCCCCC (stereo partly drawn) [CD4] (H-C(X1)HRRRQAERM[pS]QIKRLLSEK-OH; N-terminus and C-terminus assumed) | further increases in lateral pressure | > 10 | 84 ± 6 | 24 | 10 ± 4 | A similar increment was also found | confined to the headgroups layer | did not alter the existence of the LE phase | – | – | – | – | – | – | – | – | – | –
AP2 (recombinant adaptor protein complex 2, hetero-tetramer) (from UniProt P18484 1-938; P63010 1-937; P84092 1-435; P62743 1-142) | – | – | – | – | – | – | – | – | 24 | 51 | 75 | 0.00012 | 93 | 8330 | 12 | 15 | 64 | 5560
